Assay results taken from ChEMBL document CHEMBL1135423, “Acyl-protected hydroxylamines as spin label generators for EPR brain imaging” (J Med Chem, 2002).
Blank lines part the entries; values can stand above or below the compound they belong to.

Columns and labels:
Type in all cases: ADME, organism-based
[1] = system: Mus musculus; test: Biodistribution in mice as total concentration of both oxidized and reduced forms in blood and animals were sacrificed 10 minutes after ip dosing, in DMSO solution; details: in vivo
How it was run: (§1)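 Female C3H HenMTV⁻ mice (6-8 weeks old, 22-25 g; three per time point) were given an ip injection of 500 µL of 40 mM compound. They were euthanized at 10 or 60 min. Brain, heart, liver, kidney, spleen and blood were excised and each homogenized in ice-cold PBS. One half of each homogenate received K₃[Fe(CN)₆] (final 1 mM) to oxidize hydroxylamine to nitroxide. Total nitroxide plus hydroxylamine was read from EPR signal intensity.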

[2] = system: Mus musculus; test: Biodistribution of compound (oxidized form) in liver tissues, animals were sacrificed 60 minutes after dosing, in DMSO solution; details: in vivo, 1 h
How it was run: (§2)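 In female C3H HenMTV⁻ mice (6-8 weeks, 22-25 g; three per time point), compound was injected ip as 500 µL of 40 mM solution. Animals were killed 10 or 60 min later. Brain, heart, liver, kidney, spleen and blood were removed and each homogenized in ice-cold PBS. Nitroxide (oxidized form) was quantified by EPR signal intensity in the half of each homogenate not treated with ferricyanide.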

[3] = system: Mus musculus; test: Biodistribution of compound (oxidized form) in spleen tissue, animals were sacrificed 10 minutes after dosing, in DMSO solution; details: in vivo; how it was run: as §2
[4] = system: Mus musculus; test: Biodistribution of compound (oxidized form) in spleen tissues, animals were sacrificed 60 minutes after dosing, in DMSO solution; details: in vivo, 1 h; how it was run: as §2
[5] = system: Mus musculus; test: Biodistribution of compound (total concentration of both oxidized and reduced forms) in blood tissues, animals were sacrificed 60 minutes after dosing, in DMSO; details: in vivo, 1 h
How it was run: (§3)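 Female C3H HenMTV⁻ mice (6-8 weeks old, 22-25 g; three per time point) got one i.p. injection of 500 µL of 40 mM compound. They were euthanized at 10 or 60 min. Organs and blood were excised and homogenized separately in ice-cold PBS. One half of each homogenate received K₃[Fe(CN)₆] (final 1 mM) to oxidize hydroxylamine. Total nitroxide plus hydroxylamine was quantified by EPR signal intensity.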

[6] = system: Mus musculus; test: Biodistribution of compound (total concentration of both oxidized and reduced forms) in heart tissues, animals were sacrificed 10 minutes after dosing, in DMSO; details: in vivo; how it was run: as §3
[7] = system: Mus musculus; test: Biodistribution of compound (total concentration of both oxidized and reduced forms) in heart tissues, animals were sacrificed 60 minutes after dosing, in DMSO; details: in vivo, 1 h; how it was run: as §3
[8] = system: Mus musculus; test: Biodistribution in mice as total concentration of both oxidized and reduced forms in kidney and animals were sacrificed 10 minutes after ip dosing, in DMSO solution; details: in vivo; how it was run: as §1
[9] = system: Mus musculus; test: Biodistribution in mice as total concentration of both oxidized and reduced forms in liver and animals were sacrificed 10 minutes after ip administration in DMSO solution; details: in vivo; how it was run: as §1
[10] = system: Mus musculus; test: Biodistribution in mice as total concentration of both oxidized and reduced forms in spleen and animals were sacrificed 10 minutes after ip dosing, in DMSO solution; details: in vivo; how it was run: as §1
[11] = system: Mus musculus; test: Biodistribution in mice, total concentration of both oxidized and reduced forms in brain tissues, animals were sacrificed 60 minutes after dosing, in DMSO; details: in vivo, 1 h; how it was run: as §1
[12] = system: Mus musculus; test: Biodistribution of compound (oxidized form) in blood tissue, animals were sacrificed 10 minutes after dosing, in DMSO solution; details: in vivo; how it was run: as §2
[13] = system: Mus musculus; test: Biodistribution of compound (oxidized form) in blood tissues, animals were sacrificed 60 minutes after dosing, in DMSO solution; details: in vivo, 1 h; how it was run: as §2
[14] = system: Mus musculus; test: Biodistribution of compound (oxidized form) in brain tissue, animals were sacrificed 10 minutes after dosing, in DMSO sol.; details: in vivo; how it was run: as §2
[15] = system: Mus musculus; test: Biodistribution of compound (oxidized form) in brain tissue, animals were sacrificed 60 minutes after dosing, in DMSO solution; details: in vivo, 1 h; how it was run: as §2
[16] = system: Mus musculus; test: Biodistribution of compound (oxidized form) in brain tissues, animals were sacrificed 10 minutes after dosing, in DMSO solution; details: in vivo; how it was run: as §2
[17] = system: Mus musculus; test: Biodistribution of compound (oxidized form) in heart tissue, animals were sacrificed 10 minutes after dosing, in DMSO sol.; details: in vivo; how it was run: as §2
[18] = system: Mus musculus; test: Biodistribution of compound (oxidized form) in heart tissue, animals were sacrificed 60 minutes after dosing, in DMSO solution; details: in vivo, 1 h; how it was run: as §2
[19] = system: Mus musculus; test: Biodistribution of compound (oxidized form) in kidney tissue, animals were sacrificed 10 minutes after dosing, in DMSO solution; details: in vivo; how it was run: as §2
[20] = system: Mus musculus; test: Biodistribution of compound (oxidized form) in kidney tissue, animals were sacrificed 60 minutes after dosing, in DMSO solution; details: in vivo, 1 h; how it was run: as §2
[21] = system: Mus musculus; test: Biodistribution of compound (oxidized form) in liver tissue, animals were sacrificed 10 minutes after dosing, in DMSO sol.; details: in vivo; how it was run: as §2
[22] = system: Mus musculus; test: Biodistribution of compound (total concentration of both oxidized and reduced forms) in liver tissues, animals were sacrificed 60 minutes after dosing, in DMSO; details: in vivo, 1 h; how it was run: as §3
[23] = system: Mus musculus; test: Biodistribution of compound (total concentration of both oxidized and reduced forms) in spleen tissues, animals were sacrificed 60 minutes after dosing, in DMSO; details: in vivo, 1 h; how it was run: as §3
[24] = system: Mus musculus; test: Biodistribution of compound (total concentration of both oxidized and reduced forms) in kidney tissues, animals were sacrificed 60 minutes after dosing, in DMSO; details: in vivo, 1 h; how it was run: as §3
[25] = species: Mus musculus; test: Biodistribution of compound (oxidized form) in kidney tissue; details: in vivo; how it was run: as §2
[26] = species: Mus musculus; test: Biodistribution of compound (oxidized form) in spleen tissue; details: in vivo; how it was run: as §2
[27] = system: Mus musculus; test: Biodistribution of compound (oxidized form) in spleen tissues, animals were sacrificed 60 minutes after dosing, in DMSO; details: in vivo, 1 h; how it was run: as §2
[28] = species: Mus musculus; test: Biodistribution of compound (total concentration of both oxidized and reduced forms) in blood; details: in vivo; how it was run: as §3
[29] = species: Mus musculus; test: Biodistribution of compound (total concentration of both oxidized and reduced forms) in brain tissues; details: in vivo; how it was run: as §3
[30] = system: Mus musculus; test: Biodistribution of compound (total concentration of both oxidized and reduced forms) in brain tissues, animals were sacrificed 60 minutes after dosing, in DMSO; details: in vivo, 1 h; how it was run: as §3
[31] = species: Mus musculus; test: Biodistribution of compound (total concentration of both oxidized and reduced forms) in heart tissues; details: in vivo; how it was run: as §3
[32] = species: Mus musculus; test: Biodistribution of compound (total concentration of both oxidized and reduced forms) in kidney; details: in vivo; how it was run: as §3
[33] = species: Mus musculus; test: Biodistribution of compound (oxidized form) in blood tissue; details: in vivo; how it was run: as §2
[34] = system: Mus musculus; test: Biodistribution of compound (oxidized form) in blood tissues, animals were sacrificed 60 minutes after dosing, in DMSO; details: in vivo, 1 h; how it was run: as §2
[35] = species: Mus musculus; test: Biodistribution of compound (oxidized form) in brain tissue of mice; details: in vivo; how it was run: as §2
[36] = system: Mus musculus; test: Biodistribution of compound (oxidized form) in brain tissue, animals were sacrificed 60 minutes after dosing, in DMSO; details: in vivo, 1 h; how it was run: as §2
[37] = species: Mus musculus; test: Biodistribution of compound (oxidized form) in heart tissue of mice; details: in vivo; how it was run: as §2
[38] = system: Mus musculus; test: Biodistribution of compound (oxidized form) in heart tissue, animals were sacrificed 60 minutes after dosing, in DMSO; details: in vivo, 1 h; how it was run: as §2
[39] = system: Mus musculus; test: Biodistribution of compound (oxidized form) in kidney tissue, animals were sacrificed 60 minutes after dosing, in DMSO; details: in vivo, 1 h; how it was run: as §2
[40] = species: Mus musculus; test: Biodistribution of compound (oxidized form) in liver tissue; details: in vivo; how it was run: as §2
[41] = system: Mus musculus; test: Biodistribution of compound (oxidized form) in liver tissues, animals were sacrificed 60 minutes after dosing, in DMSO; details: in vivo, 1 h; how it was run: as §2
[42] = species: Mus musculus; test: Biodistribution of compound (total concentration of both oxidized and reduced forms) in spleen; details: in vivo; how it was run: as §3
[43] = system: Mus musculus; test: Biodistribution of compound (total concentration of both oxidized and reduced forms) in spleen tissues, animals were sacrificed 60 minutes after dosing in DMSO; details: in vivo, 1 h; how it was run: as §3
[44] = system: Mus musculus; test: Biodistribution of compound (total concentration of both oxidized and reduced forms) in kidney tissues, animals were sacrificed 60 minutes after dosing in DMSO; details: in vivo, 1 h; how it was run: as §3
[45] = species: Mus musculus; test: Biodistribution of compound (total concentration of both oxidized and reduced forms) in liver; details: in vivo; how it was run: as §3

- Biodistribution [1]: 100 nM (g of tissue)-1
- Biodistribution [2]: 0 nM (g of tissue)-1
- Biodistribution [3]: 0 nM (g of tissue)-1
- Biodistribution [4]: 0 nM (g of tissue)-1
- Biodistribution [5]: 25 nM (g of tissue)-1
- Biodistribution [6]: 100 nM (g of tissue)-1
- Biodistribution [7]: 25 nM (g of tissue)-1
- Biodistribution [8]: 400 nM (g of tissue)-1
- Biodistribution [9]: 50 nM (g of tissue)-1
- Biodistribution [10]: 100 nM (g of tissue)-1
- Biodistribution [11]: 25 nM (g of tissue)-1
- Biodistribution [12]: 0 nM (g of tissue)-1
- Biodistribution [13]: 0 nM (g of tissue)-1
- Biodistribution [14]: 2 nM (g of tissue)-1
- Biodistribution [15]: 5 nM (g of tissue)-1
- Biodistribution [16]: 0 nM (g of tissue)-1
- Biodistribution [17]: 0 nM (g of tissue)-1
- Biodistribution [18]: 0 nM (g of tissue)-1
- Biodistribution [19]: 0 nM (g of tissue)-1
- Biodistribution [20]: 0 nM (g of tissue)-1
- Biodistribution [21]: 0 nM (g of tissue)-1
- Biodistribution [22]: 30 nM (g of tissue)-1
- Biodistribution [23]: 25 nM (g of tissue)-1
- Biodistribution [24]: 25 nM (g of tissue)-1
Compound: COC(=O)C1CC(C)(C)N(OC(C)=O)C1(C)C (stereo not drawn)

- Biodistribution [25]: 50 nM (g of tissue)-1
- Biodistribution [26]: 40 nM (g of tissue)-1
- Biodistribution [27]: 20 nM (g of tissue)-1
- Biodistribution [28]: 750 nM (g of tissue)-1
- Biodistribution [5]: 400 nM (g of tissue)-1
- Biodistribution [29]: 0 nM (g of tissue)-1
- Biodistribution [30]: 0 nM (g of tissue)-1
- Biodistribution [31]: 250 nM (g of tissue)-1
- Biodistribution [7]: 250 nM (g of tissue)-1
- Biodistribution [32]: 2500 nM (g of tissue)-1
- Biodistribution [33]: 50 nM (g of tissue)-1
- Biodistribution [34]: 20 nM (g of tissue)-1
- Biodistribution [35]: 0 nM (g of tissue)-1
- Biodistribution [36]: 0 nM (g of tissue)-1
- Biodistribution [37]: 10 nM (g of tissue)-1
- Biodistribution [38]: 5 nM (g of tissue)-1
- Biodistribution [39]: 40 nM (g of tissue)-1
- Biodistribution [40]: 100 nM (g of tissue)-1
- Biodistribution [41]: 20 nM (g of tissue)-1
- Biodistribution [22]: 250 nM (g of tissue)-1
- Biodistribution [42]: 750 nM (g of tissue)-1
- Biodistribution [43]: 150 nM (g of tissue)-1
- Biodistribution [44]: 2500 nM (g of tissue)-1
- Biodistribution [45]: 250 nM (g of tissue)-1
Compound: CC(=O)OCOC(=O)C1CC(C)(C)N(OC(C)=O)C1(C)C (stereo not drawn)
